Source: ChEMBL document CHEMBL1287656, “New octahydroquinazoline derivatives: synthesis and hypotensive activity” (Eur J Med Chem, 2010)
Calls of active or inactive are those of the source. The rule behind the calls is not given here.

Columns and labels:
Rattus norvegicus [1] = test: Hypotensive activity in anaesthetized albino rat assessed as change in diastolic arterial blood pressure at 5 mg/kg, ip after 5 mins relative to control; type: functional; details: route intraperitoneal
Procedure, shortened: (§1)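 Male adult albino rats (groups of 6) anaesthetised with urethane 1.75–2.0 g/Kg i.p. Test agent given i.p. at 5 mg/Kg, dissolved in tween 80 and diluted 1:3 with distilled water. A solvent-treated group served as control. Arterial pressure was recorded via a cannula and pressure transducer on a chart oscillograph at 5, 15, 30 and 60 min. Statistics by one-way ANOVA or unpaired t test.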

Rattus norvegicus [2] = test: Hypotensive activity in anaesthetized albino rat assessed as change in systolic arterial blood pressure at 5 mg/kg, ip after 5 mins relative to control; type: functional; details: route intraperitoneal; procedure, shortened: as §1
Rattus norvegicus [3] = test: Hypotensive activity in anaesthetized albino rat assessed as change in diastolic arterial blood pressure at 60 mg/kg, ip after 5 mins relative to control; type: functional; details: route intraperitoneal
Rattus norvegicus [4] = test: Toxicity in anaesthetized albino rat assessed as change in heart rate at 5 mg/kg, ip after 5 mins relative to control; type: organism-based; set-up: dose 5 mg/kg, route intraperitoneal; details: in vivo
Procedure, shortened: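 Urethane-anaesthetised (1.75–2.0 g/Kg i.p.) male albino rats, 6 per group, received 5 mg/Kg i.p. in tween 80/distilled water (1:3); solvent-treated controls. Heart rate was taken from a lead II ECG at 5 min after injection (also 15, 30, 60 min). Analysed by ANOVA or unpaired t test.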

Rattus norvegicus [5] = test: Toxicity in anaesthetized albino rat assessed as change in heart rate at 15 mg/kg, ip after 5 mins relative to control; type: organism-based; set-up: dose 15 mg/kg, route intraperitoneal; details: in vivo
Rattus norvegicus [6] = test: Toxicity in anaesthetized albino rat assessed as change in heart rate at 30 mg/kg, ip after 5 mins relative to control; type: organism-based; set-up: dose 30 mg/kg, route intraperitoneal; details: in vivo
Rattus norvegicus [7] = test: Toxicity in anaesthetized albino rat assessed as change in heart rate at 60 mg/kg, ip after 5 mins relative to control; type: organism-based; set-up: dose 60 mg/kg, route intraperitoneal; details: in vivo
Rattus norvegicus [8] = test: Hypotensive activity in anaesthetized albino rat assessed as change in systolic arterial blood pressure at 15 mg/kg, ip; type: functional, organism-based; set-up: dose 15 mg/kg; details: TDE = time-dependent effect
Rattus norvegicus [9] = test: Hypotensive activity in anaesthetized albino rat assessed as change in diastolic arterial blood pressure at 5 mg/kg, ip; details: TDE = time-dependent effect
Rattus norvegicus [10] = test: Hypotensive activity in anaesthetized albino rat assessed as change in systolic arterial blood pressure at 5 mg/kg, ip after 15 mins relative to control; details: route intraperitoneal
Rattus norvegicus [11] = test: Hypotensive activity in anaesthetized albino rat assessed as change in systolic arterial blood pressure at 5 mg/kg, ip after 60 mins relative to control; details: route intraperitoneal
Rattus norvegicus [12] = test: Hypotensive activity in anaesthetized albino rat assessed as change in diastolic arterial blood pressure at 5 mg/kg, ip after 15 mins relative to control; details: route intraperitoneal
Rattus norvegicus [13] = test: Hypotensive activity in anaesthetized albino rat assessed as change in diastolic arterial blood pressure at 5 mg/kg, ip after 30 mins relative to control; details: route intraperitoneal
Rattus norvegicus [14] = test: Hypotensive activity in anaesthetized albino rat assessed as change in systolic arterial blood pressure at 5 mg/kg, ip up to 60 mins; type: functional, organism-based; set-up: dose 5 mg/kg; procedure, shortened: as §1
Rattus norvegicus [15] = test: Hypotensive activity in anaesthetized albino rat assessed as change in diastolic arterial blood pressure at 5 mg/kg, ip up to 60 mins; type: functional, organism-based; set-up: dose 5 mg/kg; procedure, shortened: as §1
Rattus norvegicus [16] = test: Hypotensive activity in anaesthetized albino rat assessed as reduction of adrenaline-induced increase in systolic arterial blood pressure at […], iv administered 30 mins before adrenaline challenge measured after 30 mins relative to control; type: functional; set-up: scale not given: the % may be the effect or the level left
Procedure, shortened: (§2)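 Anaesthetised male albino rats (urethane 1.75–2.0 g/Kg i.p.; n=6 per group). Adrenaline (3/Kg i.v.) pressor response was recorded alone, 30 min before i.p. injection of the test agent (5 mg/Kg in tween 80/water). The adrenaline challenge was repeated 30 min and 1 h after dosing. Systolic and diastolic pressure were recorded via a cannulated artery and transducer.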

Rattus norvegicus [17] = test: Hypotensive activity in anaesthetized albino rat assessed as reduction of adrenaline-induced increase in diastolic arterial blood pressure at 3 ug/kg, iv administered 30 mins before adrenaline challenge measured after 30 mins relative to control; type: functional; set-up: scale not given: the % may be the effect or the level left; procedure, shortened: as §2
Rattus norvegicus [18] = test: Hypotensive activity in anaesthetized albino rat assessed as reduction of adrenaline-induced increase in systolic arterial blood pressure at 3 ug/kg, iv administered 30 mins before adrenaline challenge measured after 1 hr relative to control; type: functional; set-up: scale not given: the % may be the effect or the level left; procedure, shortened: as §2
Rattus norvegicus [19] = test: Hypotensive activity in anaesthetized albino rat assessed as reduction of adrenaline-induced increase in diastolic arterial blood pressure at 3 ug/kg, iv administered 30 mins before adrenaline challenge measured after 1 hr relative to control; type: functional; set-up: scale not given: the % may be the effect or the level left; procedure, shortened: as §2

| SMILES | Activity (Rattus norvegicus [1]) [%] | Activity (Rattus norvegicus [2]) [%] | Activity (Rattus norvegicus [3]) [%] | Activity (Rattus norvegicus [4]) [%] | Activity (Rattus norvegicus [5]) [%] | Activity (Rattus norvegicus [6]) [%] | Activity (Rattus norvegicus [7]) [%] | Activity (Rattus norvegicus [8]) | Activity (Rattus norvegicus [9]) | Activity (Rattus norvegicus [10]) [%] | Activity (Rattus norvegicus [11]) [%] | Activity (Rattus norvegicus [12]) [%] | Activity (Rattus norvegicus [13]) [%] | Activity (Rattus norvegicus [14]) | Activity (Rattus norvegicus [15]) | Activity (Rattus norvegicus [16]) [%] | Activity (Rattus norvegicus [17]) [%] | Activity (Rattus norvegicus [18]) [%] | Activity (Rattus norvegicus [19]) [%] |
| --- | --- | --- | --- | --- | --- | --- | --- | --- | --- | --- | --- | --- | --- | --- | --- | --- | --- | --- | --- |
| CC1(C)CC(=O)C2=C(C1)N(c1ccc(Cl)cc1)CN(c1ccc(Cl)cc1)C2 | 18.2 | 17.8 | 28 | 0 | 0 | 6 | 6 | tde | tde | 23 | 32.4 | 25 | 28 | – | – | – | – | – | – |
| CC1(C)CC(=O)C2=C(C1)N(c1ccc(Cl)cc1)CN(c1ccc(OCC(=O)NN)cc1)C2 | – | – | – | – | – | – | – | – | – | – | – | – | – | inactive | inactive | – | – | – | – |
| CC1(C)CC(=O)C2=C(C1)N(c1ccc(Cl)cc1)CN(c1ccccc1)C2 | 0 | 0 | -7.7 | 0 | 0 | 6.25 | 12 | tde | tde | 0 | -6 | 0 | -7.7 | – | – | -7 | -9 | 0 | 0 |
| COc1cccc(/C=N/NC(=O)COc2ccc(N3CC4=C(CC(C)(C)CC4=O)N(c4ccc(Cl)cc4)C3)cc2)c1 | – | – | – | – | – | – | – | – | – | – | – | – | – | inactive | inactive | – | – | – | – |
| Cc1ccc(N2CC3=C(CC(C)(C)CC3=O)N(c3ccc(Cl)cc3)C2)cc1 | 0 | 0 | -18.7 | 0 | 0 | 0 | 0 | tde | tde | 0 | -6 | 0 | -6.25 | – | – | -11 | -8 | 0 | 0 |
| CC1(C)CC(=O)C2=C(C1)N(c1ccc(Cl)cc1)CN(c1ccccc1F)C2 | – | – | – | – | – | – | – | – | – | – | – | – | – | inactive | inactive | – | – | – | – |
| CC1(C)CC(=O)C2=C(C1)N(c1ccc(Cl)cc1)CN(c1ccc(OCC(=O)N/N=C/c3ccc([N+](=O)[O-])cc3)cc1)C2 | -12.5 | -13 | -31.25 | 0 | -2.1 | -2.1 | -6.2 | – | – | -17 | -26.5 | -25 | -31.25 | – | – | -10 | -9 | -5 | -9 |
| CC1(C)CC(=O)C2=C(C1)N(c1ccc(Cl)cc1)CN(c1ccc(OCC(=O)N/N=C/c3ccccc3)cc1)C2 | -10 | -19 | -20 | 0 | -4 | 0 | 0 | – | – | -13 | -13 | -10 | -15 | – | – | -7 | -6 | -7 | -7 |
| CC1(C)CC(=O)C2=C(C1)N(c1ccc(Cl)cc1)CN(c1ccc(O)cc1)C2 | 0 | 0 | -5 | 0 | 0 | 0 | – | – | – | 0 | -3 | 0 | 0 | – | – | 17 | 10 | 17 | 16 |
| CC1(C)CC(=O)C2=C(C1)N(c1ccc(Cl)cc1)CN(c1ccc(OCC(=O)N/N=C/c3cccc(Br)c3)cc1)C2 | – | – | – | – | – | – | – | – | – | – | – | – | – | inactive | inactive | – | – | – | – |
| CC1(C)CC(=O)C2=C(C1)N(c1ccc(Cl)cc1)CN(c1ccc(OCC(=O)N/N=C/c3ccc(Cl)cc3)cc1)C2 | – | – | – | – | – | – | – | – | – | – | – | – | – | inactive | inactive | – | – | – | – |
| CC1(C)CC(=O)C2=C(C1)N(c1ccc(Cl)cc1)CN(c1ccc(OCC(=O)N/N=C/c3ccccc3Cl)cc1)C2 | – | – | – | – | – | – | – | – | – | – | – | – | – | inactive | inactive | – | – | – | – |
| COc1cc2nc(N3CCN(C(=O)c4ccco4)CC3)nc(N)c2cc1OC [PRAZOSIN] | -22.22 | -20.8 | -38.8 | 30 | 26 | 16 | -5.1 | – | – | -29.2 | -33.3 | -22.22 | -27.7 | – | – | -11 | -8 | 0 | 0 |
| CC1(C)CC(=O)C2=C(C1)N(c1ccc(Cl)cc1)CN(c1ccc(OCC(=O)N/N=C/c3ccc(Cl)cc3Cl)cc1)C2 | – | – | – | – | – | – | – | – | – | – | – | – | – | inactive | inactive | – | – | – | – |
| CCOC(=O)COc1ccc(N2CC3=C(CC(C)(C)CC3=O)N(c3ccc(Cl)cc3)C2)cc1 | – | – | – | – | – | – | – | – | – | – | – | – | – | inactive | inactive | – | – | – | – |
| CC1(C)CC(=O)C2=C(C1)N(c1ccc(Cl)cc1)CN(c1ccc(Br)cc1)C2 | – | – | – | – | – | – | – | – | – | – | – | – | – | inactive | inactive | – | – | – | – |
| COc1ccc(/C=N/NC(=O)COc2ccc(N3CC4=C(CC(C)(C)CC4=O)N(c4ccc(Cl)cc4)C3)cc2)cc1 | – | – | – | – | – | – | – | – | – | – | – | – | – | inactive | inactive | – | – | – | – |
| CC1(C)CC(=O)C2=C(C1)N(c1ccc(Cl)cc1)CN(c1ccc(F)cc1)C2 | – | – | – | – | – | – | – | – | – | – | – | – | – | inactive | inactive | – | – | – | – |
| Cc1ccc(/C=N/NC(=O)COc2ccc(N3CC4=C(CC(C)(C)CC4=O)N(c4ccc(Cl)cc4)C3)cc2)cc1 | -25 | -17.8 | -37.5 | -2 | -5 | -6.3 | -6.3 | – | – | -21.4 | -39.3 | -25 | -29.16 | – | – | -11 | -19 | -22 | -28.5 |
| CC1(C)CC(=O)C2=C(C1)N(c1ccc(Cl)cc1)CN(c1ccc(OCC(=O)N/N=C/c3cccc([N+](=O)[O-])c3)cc1)C2 | – | – | – | – | – | – | – | – | – | – | – | – | – | inactive | inactive | – | – | – | – |
| CC1(C)CC(=O)C2=C(C1)N(c1ccc(Cl)cc1)CN(c1ccc(OCC(=O)N/N=C/c3ccc(Br)cc3)cc1)C2 | – | – | – | – | – | – | – | – | – | – | – | – | – | inactive | inactive | – | – | – | – |
